The target in assay [1] is T1, Human immunodeficiency virus type 1 reverse transcriptase (Human immunodeficiency virus 1, UniProt Q72547). Briefly: Inhibition of RNase H activity of full length recombinant HIV1 reverse transcriptase assessed as reduction in nonspecific internal cleavage using HTS1 substrate. Particulars: read-out: IC50; call rule not given here. In a few lines:
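Recombinant p66/p51 RT heterodimer. Fluorescent RNA/DNA duplex substrate HTS-1 measures internal cleavage. IC50 is the mean of at least three independent experiments.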

In assay [2] the target is T1, Human immunodeficiency virus type 1 reverse transcriptase. Briefly: Inhibition of RNase H activity of full length recombinant HIV1 reverse transcriptase assessed as reduction in DNA 3'-end cleavage using HTS2 substrate. In a few lines:
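Recombinant p66/p51 RT heterodimer. Fluorescent RNA/DNA duplex substrate HTS-2 reports DNA 3′-end-directed (polymerase-dependent) cleavage. IC50 is the mean of at least three independent experiments.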

The target is the same in assay [3]. Briefly: Inhibition of RNase H activity of full length recombinant HIV1 reverse transcriptase assessed as reduction in RNA 5'-end directed cleavage using HTS3 substrate.
For assay [4] the target is unchanged. The assay is described as follows: Inhibition of polymerase activity of HIV1 reverse transcriptase using poly(rA)-oligo(dT)16 and [3H]-TTP incubated for 20 mins by liquid scintillation spectrometry. In a few lines: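 Reaction mix: 10 µM [3H]-TTP, 40 nM poly(rA)-oligo(dT)16, 50 mM Tris-HCl pH 7.4 (37°C), 60 mM KCl, 5 mM MgCl2. Started with 10 nM RT; 20 min at 37°C. Quenched in ice-cold 10% TCA with 20 mM sodium pyrophosphate, then glass-fibre filtered and washed with TCA and ethanol. Label incorporation read by liquid scintillation.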

As usually defined, the IC50 is the concentration that gives 50% inhibition.

As to `Cn1c(Oc2ccc(-c3ccc(C#N)cc3)cc2)cc(=O)n(O)c1=O`, the half-inhibitory concentration (IC50) in assay [1] was 2500 nM; in assay [2] (read-out: IC50), 11000 nM; in assay [3] (read-out: IC50), 4700 nM; in assay [4] it was “Not Active”.
For the compound `O=c1cc(Nc2ccc(-c3ccc(Cl)cc3)cc2)[nH]c(=O)n1O`, the half-inhibitory concentration (IC50) is 470 nM in assay [1], 660 nM in assay [2] (read-out: IC50), 600 nM in assay [3] (read-out: IC50) and 990 nM in assay [4] (read-out: IC50).
Regarding `Cn1c(Oc2ccc(-c3ccc(C(F)(F)F)cc3)cc2)cc(=O)n(O)c1=O`, the IC50 in assay [1] was 6200 nM; in assay [2], “Not Active”; in assay [3], “Not Active”; in assay [4], “Not Active”.
On to `Cn1c(Oc2ccc(-c3ccncc3)cc2)cc(=O)n(O)c1=O`, for which the half-maximal inhibitory concentration (IC50) in assay [1] was 3700 nM; in assay [2] it was “Not Active”; in assay [3] (read-out: IC50), 10000 nM; in assay [4] it was “Not Active”.
Turning to `Cn1c(Oc2cccc(-c3cccc(C#N)c3)c2)cc(=O)n(O)c1=O`, the IC50 was 900 nM in assay [1], 6700 nM in assay [2] (read-out: IC50), 4600 nM in assay [3] (read-out: IC50) and “Not Active” in assay [4].
Regarding `O=c1cc(Nc2ccc(-c3ccc(O)cc3)cc2)[nH]c(=O)n1O`, the 50% inhibitory concentration (IC50) amounted to 180 nM in assay [1], 450 nM in assay [2] (read-out: IC50), 370 nM in assay [3] (read-out: IC50) and 820 nM in assay [4] (read-out: IC50).
As for `Cn1c(Oc2ccccc2-c2ccccc2O)cc(=O)n(O)c1=O`, the IC50 in assay [1] is 11000 nM; in assay [2], “Not Active”; in assay [3], “Not Active”; in assay [4], “Not Active”.
For the compound `Cn1c(Oc2ccccc2-c2ccc(Cl)cc2)cc(=O)n(O)c1=O`, the IC50 in assay [1] is 3300 nM; in assay [2] it was “Not Active”; in assay [3] (read-out: IC50), 13000 nM; in assay [4] (read-out: IC50) it was 14000 nM.
Regarding `Cc1noc(C)c1-c1ccccc1Nc1cc(=O)n(O)c(=O)n1C`, the IC50 in assay [1] is 6600 nM; in assay [2] it was “Not Active”; in assay [3] it was “Not Active”; in assay [4], “Not Active”.
Turning to `O=c1cc(Nc2cccc(-c3ccc(Cl)cc3)c2)[nH]c(=O)n1O`, the 50% inhibitory concentration (IC50) in assay [1] worked out at 220 nM; in assay [2] (read-out: IC50), 450 nM; in assay [3] (read-out: IC50), 370 nM; in assay [4] (read-out: IC50) it was 860 nM.
For `Cn1c(Oc2cccc(-c3ccc(C#N)cc3)c2)cc(=O)n(O)c1=O`, the half-inhibitory concentration (IC50) in assay [1] was 1200 nM; in assay [2] (read-out: IC50), 6900 nM; in assay [3] (read-out: IC50), 3900 nM; in assay [4] it was “Not Active”.
With `Cc1ccc(-c2cccc(Nc3cc(=O)n(O)c(=O)n3C)c2)cc1`, the IC50 in assay [1] worked out at 1700 nM; in assay [2] (read-out: IC50) it was 7200 nM; in assay [3] (read-out: IC50), 6200 nM; in assay [4] (read-out: IC50) it was 17000 nM.
In the case of `Cn1c(Oc2ccc(-c3ccc(Cl)cc3)cc2)cc(=O)n(O)c1=O`, the half-maximal inhibitory concentration (IC50) is 2400 nM in assay [1], “Not Active” in assay [2], 11000 nM in assay [3] (read-out: IC50) and “Not Active” in assay [4].
Regarding `Cn1c(Oc2ccc(-c3cccc(C#N)c3)cc2)cc(=O)n(O)c1=O`, the 50% inhibitory concentration (IC50) in assay [1] was 1900 nM; in assay [2] (read-out: IC50), 13000 nM; in assay [3] (read-out: IC50) it was 11000 nM; in assay [4] it was “Not Active”.
With `O=c1cc(Nc2ccc(-c3ccccc3O)cc2)[nH]c(=O)n1O`, the IC50 in assay [1] turned out to be 240 nM; in assay [2] (read-out: IC50), 490 nM; in assay [3] (read-out: IC50) it was 460 nM; in assay [4] (read-out: IC50), 830 nM.
On the same counts, the results for `O=c1cc(Nc2ccc(-c3cccc(O)c3)cc2)[nH]c(=O)n1O` are 220 nM, 430 nM, 400 nM and 790 nM.
For `COc1ccc(-c2ccc(Nc3cc(=O)n(O)c(=O)n3C)cc2)c(OC)c1`, the IC50 is 1500 nM in assay [1], 4300 nM in assay [2] (read-out: IC50), 5300 nM in assay [3] (read-out: IC50) and “Not Active” in assay [4].
For `COc1ccccc1-c1ccc(Nc2cc(=O)n(O)c(=O)n2C)cc1` the same measures were 2800 nM, 9300 nM, 8900 nM and “Not Active”.
